Experimental data as given in ChEMBL document CHEMBL4270537, “Design and biological evaluation of novel triaryl pyrazoline derivatives with dioxane moiety for selective BRAFV600E inhibition” (Eur J Med Chem, 2018).
pIC50: −log10 of the molar value.

Key:
A-375 [1] = experiment: Cell cycle arrest in human A375 cells assessed as accumulation at G2/M phase at 2 uM after 48 hrs by propidium iodide staining based flow cytometry (reference value: 5.1%); assay type: functional
A-375 [2] = experiment: Cell cycle arrest in human A375 cells assessed as accumulation at G2/M phase at 20 uM after 24 hrs by propidium iodide staining based flow cytometry (reference value: 5.1%); assay type: functional
A-375 [3] = experiment: Induction of apoptosis in human A375 cells assessed as necrotic cells at 2 uM after 48 hrs by Annexin V-FITC/PI staining based flow cytometry (reference value: 1.55%); assay type: functional
[4] = Effect on total ERK1/2 protein level in human WM1361 cells after 30 mins by Western blot analysis; assay type: ADME, cell-based; details: 0.5 h
Procedure, shortened: (§1)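 Western blot. Cells rinsed in cold PBS, lysed 30 min on ice in RIPA with protease inhibitors (1:100), cleared at 12,000 g, 4 °C. Protein measured by BCA, resolved by SDS-PAGE, transferred to PVDF, blocked in skim milk. Primary antibodies 1:500 overnight at 4 °C; secondary 1:5000 for 1 h at room temperature.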

A-375 [5] = experiment: Cell cycle arrest in human A375 cells assessed as accumulation at S phase at 2.5 uM after 24 hrs by propidium iodide staining based flow cytometry (reference value: 21.3%); assay type: functional
A-375 [6] = experiment: Effect on total MEK1/2 protein level in human A375 cells after 30 mins by Western blot analysis; assay type: ADME, cell-based; details: a-375, 0.5 h; procedure, shortened: as §1
A-375 [7] = experiment: Induction of apoptosis in human A375 cells assessed as late apoptotic cells at 20 uM after 24 hrs by Annexin V-FITC/PI staining based flow cytometry (reference value: 4.26%); assay type: functional
A-375 [8] = experiment: Antiproliferative activity against human A375 cells after 48 hrs by MTT assay; assay type: functional; details: A-375, 48 h
Procedure, shortened: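 MTT reduction assay. Cell lines grown to log phase in DMEM with 10% FBS (A375 in DMEM with sodium pyruvate added), seeded at 10⁴ cells/well in 96-well plates. Three replicate wells per concentration, each assay run three times, GI50 averaged.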

A-375 [9] = experiment: Induction of apoptosis in human A375 cells assessed as late apoptotic cells at 2 uM after 48 hrs by Annexin V-FITC/PI staining based flow cytometry (reference value: 3.61%); assay type: functional
Procedure, shortened: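 Apoptosis time course. A375 cells in 24-well plates (about 10⁵/well) at 2 µM for 0, 24, 48 and 72 h. Harvested by trypsin, washed in PBS, stained 15 min at room temperature in the dark with Annexin V-FITC/PI, analysed by flow cytometry.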

A-375 [10] = experiment: Cell cycle arrest in human A375 cells assessed as accumulation at G1 phase at 20 uM after 24 hrs by propidium iodide staining based flow cytometry (reference value: 73.6%); assay type: functional
A-375 [11] = experiment: Cell cycle arrest in human A375 cells assessed as accumulation at G2/M phase at 2 uM after 24 hrs by propidium iodide staining based flow cytometry (reference value: 5.1%); assay type: functional
[12] = target: RAF proto-oncogene serine/threonine-protein kinase (Homo sapiens, UniProt P04049, Y340D/Y341D); experiment: Inhibition of recombinant human GST-tagged c-RAF (306 to 648 residues) Y340D/Y341D mutant expressed in baculovirus expression system using recombinant human full length N-terminal His-tagged MEK1 as substrate preincubated for 1 hr followed by substrate addition measured after 25 mins
RAF proto-oncogene serine/threonine-protein kinase, sequence (P04049 whole entry Y340D/Y341D, the tested form may be a part): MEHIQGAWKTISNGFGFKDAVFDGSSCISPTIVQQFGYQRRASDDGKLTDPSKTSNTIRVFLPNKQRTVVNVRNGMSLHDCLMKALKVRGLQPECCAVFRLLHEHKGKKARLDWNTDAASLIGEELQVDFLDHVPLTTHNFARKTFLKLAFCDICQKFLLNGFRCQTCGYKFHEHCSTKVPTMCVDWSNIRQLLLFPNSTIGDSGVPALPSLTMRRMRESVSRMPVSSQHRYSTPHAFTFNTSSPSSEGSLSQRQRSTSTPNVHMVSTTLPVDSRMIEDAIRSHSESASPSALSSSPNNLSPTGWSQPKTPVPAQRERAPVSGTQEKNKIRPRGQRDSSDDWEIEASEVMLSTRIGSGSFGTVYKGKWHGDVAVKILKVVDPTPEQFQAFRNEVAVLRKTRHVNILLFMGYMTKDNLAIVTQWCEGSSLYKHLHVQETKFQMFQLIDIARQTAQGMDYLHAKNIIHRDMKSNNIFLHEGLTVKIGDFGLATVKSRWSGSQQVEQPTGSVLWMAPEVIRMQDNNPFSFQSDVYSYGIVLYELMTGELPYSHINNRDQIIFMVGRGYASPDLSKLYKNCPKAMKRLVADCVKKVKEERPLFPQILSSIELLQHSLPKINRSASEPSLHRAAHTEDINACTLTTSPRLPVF

A-375 [13] = experiment: Induction of apoptosis in human A375 cells assessed as necrotic cells at 20 uM after 24 hrs by Annexin V-FITC/PI staining based flow cytometry (reference value: 1.61%); assay type: functional
A-375 [14] = experiment: Induction of apoptosis in human A375 cells assessed as late apoptotic cells at 5 uM after 24 hrs by Annexin V-FITC/PI staining based flow cytometry (reference value: 4.26%); assay type: functional
[15] = target: Serine/threonine-protein kinase B-raf (Mus musculus, UniProt P28028, V600E); experiment: Inhibition of mouse full length GST-tagged BRAF V600E mutant using recombinant human full length N-terminal His-tagged MEK1 as substrate preincubated for 1 hr followed by substrate addition measured after 25 mins
Serine/threonine-protein kinase B-raf, sequence (P28028 whole entry, looked up, stated change not applied): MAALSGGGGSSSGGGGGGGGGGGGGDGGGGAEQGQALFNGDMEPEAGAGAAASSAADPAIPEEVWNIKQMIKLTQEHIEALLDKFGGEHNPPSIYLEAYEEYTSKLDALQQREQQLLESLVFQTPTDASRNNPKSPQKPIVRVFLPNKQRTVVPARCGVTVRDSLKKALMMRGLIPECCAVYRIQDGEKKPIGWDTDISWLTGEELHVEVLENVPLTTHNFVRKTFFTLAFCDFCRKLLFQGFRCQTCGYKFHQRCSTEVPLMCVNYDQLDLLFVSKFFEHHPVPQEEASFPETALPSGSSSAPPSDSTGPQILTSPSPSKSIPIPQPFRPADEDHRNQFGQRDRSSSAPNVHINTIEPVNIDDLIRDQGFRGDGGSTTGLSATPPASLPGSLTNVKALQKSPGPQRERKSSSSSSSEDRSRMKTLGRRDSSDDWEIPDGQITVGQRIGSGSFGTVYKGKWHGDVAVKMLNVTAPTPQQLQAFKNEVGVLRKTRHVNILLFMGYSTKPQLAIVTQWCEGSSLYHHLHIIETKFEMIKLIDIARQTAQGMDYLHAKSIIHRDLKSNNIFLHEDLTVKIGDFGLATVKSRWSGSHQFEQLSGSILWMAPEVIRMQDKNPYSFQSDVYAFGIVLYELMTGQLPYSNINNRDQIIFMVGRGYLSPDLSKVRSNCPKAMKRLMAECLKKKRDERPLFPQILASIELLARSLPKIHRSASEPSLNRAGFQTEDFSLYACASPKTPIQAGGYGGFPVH

A-375 [16] = experiment: Cell cycle arrest in human A375 cells assessed as accumulation at G1 phase at 2 uM after 24 hrs by propidium iodide staining based flow cytometry (reference value: 73.6%); assay type: functional
A-375 [17] = experiment: Cell cycle arrest in human A375 cells assessed as accumulation at G1 phase at 2.5 uM after 24 hrs by propidium iodide staining based flow cytometry (reference value: 73.6%); assay type: functional
A-375 [18] = experiment: Induction of apoptosis in human A375 cells assessed as necrotic cells at 5 uM after 24 hrs by Annexin V-FITC/PI staining based flow cytometry (reference value: 1.61%); assay type: functional

Compound `COc1cccc(C2=NN(C(=S)Nc3ccccc3)C(c3ccc4c(c3)OCCO4)C2)c1` (stereo not drawn) has an Activity (A-375 [1]) of 15%, an Activity (A-375 [2]) of 30.2% and an Activity (A-375 [3]) of 3.05%. For the same compound, the Activity [4] was “Non-Toxic”, the Activity (A-375 [5]) was 19.5% and the Activity (A-375 [6]) was “Non-Toxic”. The Activity (A-375 [7]) was 11%, the GI50 (A-375 [8]) was 520 nM and the Activity (A-375 [9]) was 5.37%. It also gave an Activity (A-375 [10]) of 52.8%, an Activity (A-375 [11]) of 10.3% and a pIC50 [12] of under 3.70. It also gave an Activity (A-375 [13]) of 3.25%, an Activity (A-375 [14]) of 8.1% and a pIC50 [15] of 7.22. It also gave an Activity (A-375 [16]) of 72.4%, an Activity (A-375 [17]) of 72.3% and an Activity (A-375 [18]) of 3.6%.
